# Measurements from ChEMBL document CHEMBL1125903, “New derivatives of kanamycin B obtained by modifications and substitutions in position 6". 1. Synthesis and microbiological evaluation” (1991).
# How the values were obtained:
# Serratia marcescens [1] = experiment: Minimum inhibitory concentration measured against Serratia marcescens (ATCC 8100); assay type: functional
# In short: (§1)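 Agar dilution MIC on Mueller-Hinton agar supplemented with CaCl2 and MgCl2 (NCCLS standards), 2-fold dilutions. Compounds tested as sulfate salts dissolved in sterile water; values expressed in mg/L of free base, with base content determined by 1H NMR. Spots of 10^4-10^5 CFU applied by multipoint inoculator. Growth read visually after 24 h at 37 °C.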
# Enterococcus faecalis = experiment: Minimum inhibitory concentration measured against […] faecalis (ATCC 19431); assay type: functional; in short: as §1
# Klebsiella aerogenes = experiment: Minimum inhibitory concentration measured against Enterobacter aerogenes (ATCC 13048); assay type: functional; in short: as §1
# Pseudomonas aeruginosa = experiment: Minimum inhibitory concentration measured against Pseudomonas aeruginosa (NCTC 10701); assay type: functional; in short: as §1
# Proteus vulgaris = experiment: Minimum inhibitory concentration measured against Proteus vulgaris (ATCC 13315); assay type: functional; in short: as §1
# Staphylococcus aureus = experiment: Minimum inhibitory concentration measured against Staphylococcus aureus (ATCC 25923); assay type: functional; in short: as §1
# Bacillus subtilis = experiment: Minimum inhibitory concentration measured against Bacillus subtilis (ATCC 6633); assay type: functional; in short: as §1
# Salmonella typhimurium = experiment: Minimum inhibitory concentration measured against Salmonella Typhimurium (ATCC 14028); assay type: functional, Salmonella enterica subsp. enterica serovar Typhimurium; conditions: Salmonella enterica; in short: as §1
# Klebsiella pneumoniae = experiment: Minimum inhibitory concentration measured against Klebsiella pneumoniae (ATCC 13883); assay type: functional; in short: as §1
# Citrobacter freundii = experiment: Minimum inhibitory concentration measured against Citrobacter freundii (ATCC 8090); assay type: functional; in short: as §1
# Escherichia coli = experiment: Minimum inhibitory concentration measured against Escherichia coli (ATCC 25922); assay type: functional; in short: as §1
# [2] = test system: Staphylococcus epidermidis; experiment: Minimum inhibitory concentration measured against Staphylococcus epidermidis (ATCC 12228); assay type: functional; in short: as §1
# Enterobacter cloacae = experiment: Minimum inhibitory concentration measured against Enterobacter cloacae (ATCC 23355); assay type: functional; in short: as §1
# Serratia marcescens [3] = experiment: Minimum inhibitory concentration measured against CDC 87457 strain; assay type: functional; in short: as §1
SMILES,MIC (Serratia marcescens [1]),MIC (Enterococcus faecalis),MIC (Klebsiella aerogenes),MIC (Pseudomonas aeruginosa),MIC (Proteus vulgaris),MIC (Staphylococcus aureus),MIC (Bacillus subtilis),MIC (Salmonella typhimurium),MIC (Klebsiella pneumoniae),MIC (Citrobacter freundii),MIC (Escherichia coli),MIC [2],MIC (Enterobacter cloacae),MIC (Serratia marcescens [3])
CCCSCC1OC(OC2C(NC(=O)OC(C)(C)C)CC(NC(=O)OC(C)(C)C)C(OC3OC(CNC(=O)OC(C)(C)C)C(O)C(O)C3NC(=O)OC(C)(C)C)C2O)C(O)C(NC(=O)OC(C)(C)C)C1O (stereo not drawn),> 64 µg/mL,8 µg/mL,4 µg/mL,> 64 µg/mL,1 µg/mL,1 µg/mL,4 µg/mL,8 µg/mL,2 µg/mL,1 µg/mL,2 µg/mL,0.25 µg/mL,0.25 µg/mL,
CC(=O)N(C)CC1OC(OC2C(NC(=O)OC(C)(C)C)CC(NC(=O)OC(C)(C)C)C(OC3OC(CNC(=O)OC(C)(C)C)C(O)C(O)C3NC(=O)OC(C)(C)C)C2O)C(O)C(NC(=O)OC(C)(C)C)C1O (stereo not drawn),> 64 µg/mL,> 64 µg/mL,32 µg/mL,> 64 µg/mL,8 µg/mL,4 µg/mL,32 µg/mL,64 µg/mL,8 µg/mL,8 µg/mL,32 µg/mL,2 µg/mL,1 µg/mL,
CCCCCC(=O)N(CCCC)CC1OC(OC2C(NC(=O)OC(C)(C)C)CC(NC(=O)OC(C)(C)C)C(OC3OC(CNC(=O)OC(C)(C)C)C(O)C(O)C3NC(=O)OC(C)(C)C)C2O)C(O)C(NC(=O)OC(C)(C)C)C1O (stereo not drawn),> 64 µg/mL,> 64 µg/mL,> 64 µg/mL,> 64 µg/mL,> 64 µg/mL,> 64 µg/mL,> 64 µg/mL,> 64 µg/mL,> 64 µg/mL,> 64 µg/mL,> 64 µg/mL,> 64 µg/mL,32 µg/mL,
NC[C@H]1O[C@H](O[C@H]2[C@H](O)[C@@H](O[C@H]3O[C@H](CO)[C@@H](O)[C@H](N)[C@H]3O)[C@H](N)C[C@@H]2N)[C@H](N)[C@@H](O)[C@@H]1O [BEKANAMYCIN],1 µg/mL,16 µg/mL,0.5 µg/mL,32 µg/mL,0.25 µg/mL,0.5 µg/mL,0.5 µg/mL,1 µg/mL,0.25 µg/mL,0.5 µg/mL,1 µg/mL,0.25 µg/mL,0.25 µg/mL,1 µg/mL
